pIC50: −log10 of the molar value.
Tests used:
[1] = Oral bioavailability in nu/nu mouse at 10 mg/kg by LC-MS analysis; assay type: ADME, organism-based; settings: in vivo
SK-N-MC = assay: Antiproliferative activity against human SK-N-MC cells assessed as inhibition of cell growth incubated for 72 hrs by cell-titer glo assay; assay type: functional, cell-based
[2] = target: G protein-coupled receptor kinase 6 (Homo sapiens) (UniProt P43250); assay: Inhibition of N-terminal 6His-tagged recombinant full-length human GRK6 expressed in baculovirus infected Sf21 cells assessed as residual activity at 1 uM relative to control
[3] = target: Mitogen-activated protein kinase 12 (Homo sapiens) (UniProt P53778); assay: Inhibition of recombinant GST fusion protein corresponding to full-length human SAPK3 expressed in E. coli assessed as residual activity at 1 uM relative to control
Mitogen-activated protein kinase 12 (Homo sapiens), sequence (P53778 whole entry, the tested form may be a part): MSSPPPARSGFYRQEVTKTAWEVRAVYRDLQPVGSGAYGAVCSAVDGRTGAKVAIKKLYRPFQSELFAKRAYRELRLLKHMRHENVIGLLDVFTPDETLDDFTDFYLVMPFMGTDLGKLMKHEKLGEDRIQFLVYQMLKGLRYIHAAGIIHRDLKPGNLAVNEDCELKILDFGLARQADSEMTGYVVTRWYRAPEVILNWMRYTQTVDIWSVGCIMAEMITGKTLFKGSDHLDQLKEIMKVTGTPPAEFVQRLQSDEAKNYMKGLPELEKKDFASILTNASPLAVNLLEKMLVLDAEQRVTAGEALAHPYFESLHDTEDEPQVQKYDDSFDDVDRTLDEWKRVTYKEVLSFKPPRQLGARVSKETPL

HOP-92 = assay: Antiproliferative activity against human HOP-92 cells assessed as inhibition of cell growth incubated for 72 hrs by cell-titer glo assay; assay type: functional, cell-based; settings: HOP-92, 72 h
How it was run: (§1)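 Cells seeded at 10,000–30,000/cm² (adherent) or 100,000/mL (nonadherent) in medium with 10% fetal calf serum; after 24 h, treated in duplicate with serial dilutions for 72 h. Viable cell number read by CellTiter-Glo luminescence; IC50 from sigmoidal fit; at least two independent experiments.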

[4] = target: Tyrosine-protein kinase Fgr (Homo sapiens) (UniProt P09769); assay: Inhibition of N-terminal His6-tagged recombinant human Fgr (2 to end residues) expressed in baculovirus infected Sf21 cells assessed as residual activity at 0.1 uM relative to control
Tyrosine-protein kinase Fgr (Homo sapiens), sequence (P09769 2-529 limits assumed): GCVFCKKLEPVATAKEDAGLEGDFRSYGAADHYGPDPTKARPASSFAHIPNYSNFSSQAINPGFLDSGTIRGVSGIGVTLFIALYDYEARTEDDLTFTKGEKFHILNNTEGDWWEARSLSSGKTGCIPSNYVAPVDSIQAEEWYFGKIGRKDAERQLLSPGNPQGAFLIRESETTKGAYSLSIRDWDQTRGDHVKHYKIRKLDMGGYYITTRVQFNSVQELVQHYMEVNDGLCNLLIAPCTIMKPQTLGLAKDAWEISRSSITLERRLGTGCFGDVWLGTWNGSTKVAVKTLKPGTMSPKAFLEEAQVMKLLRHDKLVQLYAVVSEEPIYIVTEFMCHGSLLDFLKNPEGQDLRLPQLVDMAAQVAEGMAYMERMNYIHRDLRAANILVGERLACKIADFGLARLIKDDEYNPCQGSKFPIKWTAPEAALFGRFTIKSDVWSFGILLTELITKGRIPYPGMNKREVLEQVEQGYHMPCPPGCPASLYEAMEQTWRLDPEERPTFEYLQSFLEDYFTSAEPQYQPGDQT

[5] = target: MAP kinase-interacting serine/threonine-protein kinase 2 (Homo sapiens, UniProt Q9HBH9); assay: Inhibition of MNK2 (unknown origin) in presence of [gamma-33P]ATP
MAP kinase-interacting serine/threonine-protein kinase 2, sequence (Q9HBH9 whole entry): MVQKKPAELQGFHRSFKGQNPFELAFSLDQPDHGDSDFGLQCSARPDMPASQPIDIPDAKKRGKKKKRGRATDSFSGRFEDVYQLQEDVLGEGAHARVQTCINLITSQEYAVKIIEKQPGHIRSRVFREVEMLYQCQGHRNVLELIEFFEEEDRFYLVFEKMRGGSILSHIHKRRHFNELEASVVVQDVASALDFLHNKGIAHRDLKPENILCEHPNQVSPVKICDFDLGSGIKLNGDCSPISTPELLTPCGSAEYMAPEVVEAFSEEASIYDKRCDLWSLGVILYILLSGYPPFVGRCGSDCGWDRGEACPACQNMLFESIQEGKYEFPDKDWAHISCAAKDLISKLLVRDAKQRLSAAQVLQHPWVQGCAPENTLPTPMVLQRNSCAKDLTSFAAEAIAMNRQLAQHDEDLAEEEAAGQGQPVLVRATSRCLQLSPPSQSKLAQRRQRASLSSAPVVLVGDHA

NCI-H23 = assay: Antiproliferative activity against human NCI-H23 cells assessed as inhibition of cell growth incubated for 72 hrs by cell-titer glo assay; assay type: functional, cell-based; settings: NCI-H23, 72 h
How it was run: (§2)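 Cells from ATCC or ECACC, kept in supplier-recommended medium with 1% penicillin-streptomycin at 37°C, 5% CO₂. Seeded at 10,000–30,000/cm² (adherent) or 100,000/mL (nonadherent) in medium with 10% fetal calf serum. Dosed after 24 h in duplicate with serial dilutions. Viable cells read by CellTiter-Glo 72 h later. IC50 from sigmoidal fit. At least two independent experiments.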

SR = assay: Antiproliferative activity against human SR cells assessed as inhibition of cell growth incubated for 72 hrs by cell-titer glo assay; assay type: functional, cell-based
[6] = target: Mitogen-activated protein kinase 11 (Homo sapiens) (UniProt Q15759); assay: Inhibition of N-terminal GST fusion protein corresponding to full-length human SAPK2b expressed in E. coli assessed as residual activity at 0.1 uM relative to control
Mitogen-activated protein kinase 11 (Homo sapiens), sequence (Q15759 whole entry, the tested form may be a part): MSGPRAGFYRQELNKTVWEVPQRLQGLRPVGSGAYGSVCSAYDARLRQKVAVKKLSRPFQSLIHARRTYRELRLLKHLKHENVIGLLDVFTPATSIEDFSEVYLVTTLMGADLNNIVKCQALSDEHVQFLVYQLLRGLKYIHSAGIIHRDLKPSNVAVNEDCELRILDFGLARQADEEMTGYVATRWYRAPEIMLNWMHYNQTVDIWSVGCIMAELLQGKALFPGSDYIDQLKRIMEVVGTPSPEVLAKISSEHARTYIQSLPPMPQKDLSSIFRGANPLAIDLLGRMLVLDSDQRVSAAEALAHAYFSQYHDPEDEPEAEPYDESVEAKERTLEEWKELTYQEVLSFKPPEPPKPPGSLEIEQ

HL-60 = assay: Antitumor activity against human HL-60 cells xenografted in nu/nu mouse assessed as tumor growth inhibition at 60 mg/kg, po administered for 10 days relative to control; assay type: functional; settings: HL-60, 240 h, time 10 day, read-out: TGI
HCT-15 = assay: Antiproliferative activity against human HCT-15 cells assessed as inhibition of cell growth incubated for 72 hrs by cell-titer glo assay; assay type: functional, cell-based; settings: HCT-15, 72 h; how it was run: as §1
COLO 320 = assay: Antiproliferative activity against human COLO 320 cells assessed as inhibition of cell growth incubated for 72 hrs by cell-titer glo assay; assay type: functional, cell-based; settings: COLO 320, 72 h
How it was run: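 Cells seeded 10,000–30,000/cm² (adherent) or 100,000/mL (suspension) in medium with 10% fetal calf serum; after 24 h treated in duplicate with serial dilutions for 72 h. Viable cells read by CellTiter-Glo luminescence; IC50 from sigmoidal fit; at least two independent experiments.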

[7] = Oral bioavailability in Sprague-Dawley rat at 10 mg/kg by LC-MS analysis; assay type: ADME, organism-based; settings: in vivo
[8] = target: Serine/threonine-protein kinase 26 (Homo sapiens, UniProt Q9P289); assay: Inhibition of MST4 (unknown origin) in presence of [gamma-33P]ATP
U2OS = assay: Induction of cell death in human U2OS cells assessed as reduced cell number at 1 uM by time lapse microscopy analysis; assay type: functional, cell-based; settings: time lower […], time upper 48.0 hrs, TDE = time-dependent effect
[9] = target: cGMP-dependent protein kinase 1 (Homo sapiens) (UniProt Q13976); assay: Inhibition of N-terminal 6His-tagged recombinant, full-length human PKG1alpha expressed in baculovirus infected Sf21 cells assessed as residual activity at 0.1 uM relative to control
cGMP-dependent protein kinase 1 (Homo sapiens), sequence (Q13976 whole entry): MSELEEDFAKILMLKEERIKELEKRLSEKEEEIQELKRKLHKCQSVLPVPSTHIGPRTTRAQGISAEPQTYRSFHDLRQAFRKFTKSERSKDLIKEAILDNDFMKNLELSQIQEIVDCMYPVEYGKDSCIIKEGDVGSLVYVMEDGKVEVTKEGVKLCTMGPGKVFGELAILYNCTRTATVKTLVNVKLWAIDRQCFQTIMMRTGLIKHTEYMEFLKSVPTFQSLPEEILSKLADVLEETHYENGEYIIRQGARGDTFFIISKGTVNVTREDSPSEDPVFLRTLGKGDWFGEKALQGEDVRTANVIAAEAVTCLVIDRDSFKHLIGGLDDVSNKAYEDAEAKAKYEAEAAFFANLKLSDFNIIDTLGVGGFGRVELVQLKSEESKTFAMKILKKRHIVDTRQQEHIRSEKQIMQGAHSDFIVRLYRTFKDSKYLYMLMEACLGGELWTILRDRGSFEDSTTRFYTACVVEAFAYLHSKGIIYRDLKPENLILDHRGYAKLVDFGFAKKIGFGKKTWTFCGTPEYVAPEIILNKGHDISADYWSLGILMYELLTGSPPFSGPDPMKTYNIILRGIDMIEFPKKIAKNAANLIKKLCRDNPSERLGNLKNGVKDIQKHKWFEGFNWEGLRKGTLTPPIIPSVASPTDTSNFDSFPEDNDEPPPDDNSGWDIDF

HCC1954 = assay: Antiproliferative activity against human HCC1954 cells assessed as inhibition of cell growth incubated for 72 hrs by cell-titer glo assay; assay type: functional, cell-based; settings: HCC1954, 72 h; how it was run: as §1
[10] = Half-life in Beagle dog at 5 mg/kg, po by LC-MS analysis; assay type: ADME, organism-based, Canis lupus familiaris; settings: in vivo
OPM-2 = assay: Antiproliferative activity against human OPM-2 cells assessed as inhibition of cell growth incubated for 72 hrs by cell-titer glo assay; assay type: functional, cell-based; settings: OPM-2, 72 h; how it was run: as §2
[11] = target: 3-phosphoinositide-dependent protein kinase 1 (Homo sapiens) (UniProt O15530); assay: Inhibition of N-terminal His6-tagged recombinant human PDK1 (52 to end residues) expressed in baculovirus infected Sf21 cells assessed as residual activity at 0.1 uM relative to control
3-phosphoinositide-dependent protein kinase 1 (Homo sapiens), sequence (O15530 whole entry, looked up): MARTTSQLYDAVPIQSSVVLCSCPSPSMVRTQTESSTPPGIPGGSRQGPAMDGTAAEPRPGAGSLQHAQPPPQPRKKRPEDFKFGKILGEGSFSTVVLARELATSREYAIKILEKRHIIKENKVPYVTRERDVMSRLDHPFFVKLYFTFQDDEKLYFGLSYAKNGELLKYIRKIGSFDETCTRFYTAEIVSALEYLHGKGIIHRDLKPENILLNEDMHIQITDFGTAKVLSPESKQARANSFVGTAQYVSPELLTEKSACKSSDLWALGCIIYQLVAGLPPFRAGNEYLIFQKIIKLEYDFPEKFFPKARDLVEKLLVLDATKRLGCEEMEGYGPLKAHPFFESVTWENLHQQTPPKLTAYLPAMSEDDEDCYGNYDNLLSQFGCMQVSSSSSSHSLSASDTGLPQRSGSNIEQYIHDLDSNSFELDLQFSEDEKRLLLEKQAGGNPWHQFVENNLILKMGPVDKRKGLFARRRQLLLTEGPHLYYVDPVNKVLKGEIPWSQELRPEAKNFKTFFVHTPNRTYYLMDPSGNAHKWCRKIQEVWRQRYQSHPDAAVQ

[12] = target: Serine/threonine-protein kinase PAK 4 (Homo sapiens, UniProt O96013); assay: Inhibition of PAK4 (unknown origin) in presence of [gamma-33P]ATP
Serine/threonine-protein kinase PAK 4, sequence (O96013 whole entry, the tested form may be a part): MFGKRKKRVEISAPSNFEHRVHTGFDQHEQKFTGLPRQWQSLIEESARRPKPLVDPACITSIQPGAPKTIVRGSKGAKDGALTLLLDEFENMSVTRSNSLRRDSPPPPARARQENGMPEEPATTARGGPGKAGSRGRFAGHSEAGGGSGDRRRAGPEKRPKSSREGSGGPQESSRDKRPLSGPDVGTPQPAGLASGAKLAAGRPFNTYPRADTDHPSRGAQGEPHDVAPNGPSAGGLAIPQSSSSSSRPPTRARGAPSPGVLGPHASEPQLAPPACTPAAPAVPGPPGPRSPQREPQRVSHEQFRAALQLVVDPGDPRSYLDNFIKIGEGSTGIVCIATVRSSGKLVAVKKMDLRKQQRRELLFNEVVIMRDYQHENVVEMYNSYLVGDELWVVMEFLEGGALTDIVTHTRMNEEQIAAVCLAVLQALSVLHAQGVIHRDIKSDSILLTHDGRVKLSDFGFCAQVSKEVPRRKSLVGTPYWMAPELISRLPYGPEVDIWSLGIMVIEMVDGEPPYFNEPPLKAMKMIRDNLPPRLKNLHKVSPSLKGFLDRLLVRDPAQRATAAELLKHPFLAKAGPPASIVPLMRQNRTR

[13] = target: Insulin receptor-related protein (Homo sapiens) (UniProt P14616); assay: Inhibition of N-terminal 6His-tagged recombinant human IRR (944 to 1266 residues) expressed in baculovirus infected Sf21 cells assessed as residual activity at 1 uM relative to control
Insulin receptor-related protein (Homo sapiens), sequence (P14616 27-742 limits assumed): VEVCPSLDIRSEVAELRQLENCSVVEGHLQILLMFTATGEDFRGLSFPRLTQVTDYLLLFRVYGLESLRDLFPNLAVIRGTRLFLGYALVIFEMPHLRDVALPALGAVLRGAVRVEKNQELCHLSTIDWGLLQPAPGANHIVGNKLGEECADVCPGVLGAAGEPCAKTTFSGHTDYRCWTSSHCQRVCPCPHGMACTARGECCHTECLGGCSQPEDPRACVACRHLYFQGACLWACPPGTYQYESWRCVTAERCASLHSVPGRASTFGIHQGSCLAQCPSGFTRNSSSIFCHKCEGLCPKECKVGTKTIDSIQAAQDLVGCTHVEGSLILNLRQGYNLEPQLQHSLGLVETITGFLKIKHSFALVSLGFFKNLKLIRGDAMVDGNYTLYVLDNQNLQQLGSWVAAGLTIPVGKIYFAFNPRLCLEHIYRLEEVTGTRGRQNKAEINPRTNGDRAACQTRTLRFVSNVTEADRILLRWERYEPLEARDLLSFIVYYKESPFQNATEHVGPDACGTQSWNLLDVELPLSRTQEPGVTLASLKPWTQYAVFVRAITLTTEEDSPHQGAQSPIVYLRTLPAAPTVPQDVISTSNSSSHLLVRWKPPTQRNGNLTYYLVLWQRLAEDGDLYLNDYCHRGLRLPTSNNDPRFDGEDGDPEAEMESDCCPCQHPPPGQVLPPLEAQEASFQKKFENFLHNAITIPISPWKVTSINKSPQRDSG
Insulin receptor-related protein (Homo sapiens), sequence (P14616 747-1297 limits assumed): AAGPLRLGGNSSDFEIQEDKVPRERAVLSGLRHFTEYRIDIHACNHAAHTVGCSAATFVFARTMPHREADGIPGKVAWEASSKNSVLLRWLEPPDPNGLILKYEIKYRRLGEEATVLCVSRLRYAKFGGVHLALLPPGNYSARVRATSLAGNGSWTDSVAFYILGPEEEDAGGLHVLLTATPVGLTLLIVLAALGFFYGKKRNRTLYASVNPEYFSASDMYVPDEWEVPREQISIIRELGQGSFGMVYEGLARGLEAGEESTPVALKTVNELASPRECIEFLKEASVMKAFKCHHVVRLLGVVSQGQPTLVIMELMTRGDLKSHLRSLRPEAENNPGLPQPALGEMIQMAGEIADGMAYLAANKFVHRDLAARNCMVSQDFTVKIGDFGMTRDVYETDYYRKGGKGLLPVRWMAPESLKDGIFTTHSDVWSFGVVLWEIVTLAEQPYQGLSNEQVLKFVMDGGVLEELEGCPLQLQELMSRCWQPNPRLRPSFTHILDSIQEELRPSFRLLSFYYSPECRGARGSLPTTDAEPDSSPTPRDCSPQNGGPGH

Hs-578T = assay: Antiproliferative activity against human Hs-578T cells assessed as inhibition of cell growth incubated for 72 hrs by cell-titer glo assay; assay type: functional, cell-based; how it was run: as §1
NCI-H520 = assay: Antiproliferative activity against human NCI-H520 cells assessed as inhibition of cell growth incubated for 72 hrs by cell-titer glo assay; assay type: functional, cell-based; settings: NCI-H520, 72 h; how it was run: as §2
[14] = Antitumor activity against human Acute myeloid leukemic cell xenografted in nu/nu mouse assessed as increase in median survival time at 120 mg/kg, po administered for 2 days and measured after 10 days in presence of cytarabine (reference value: 34 days); settings: time 2 day
[15] = Volume of distribution at steady state in nu/nu mouse at 10 mg/kg, iv by LC-MS analysis; assay type: ADME, organism-based; settings: in vivo, read-out: Vdss
NCI-H526 = assay: Antiproliferative activity against human NCI-H526 cells assessed as inhibition of cell growth incubated for 72 hrs by cell-titer glo assay; assay type: functional, cell-based; settings: NCI-H526, 72 h; how it was run: as §2
[16] = target: Cyclin-dependent kinase 2/cyclin E1 (Homo sapiens, UniProt P24941); assay: Inhibition of CDK2/CycE (unknown origin) in presence of [gamma-33P]ATP; assay type: protein-complex assay
[17] = target: Calcium/calmodulin-dependent protein kinase type II subunit delta (Homo sapiens) (UniProt Q13557); assay: Inhibition of recombinant full length human CaMKIIdelta assessed as residual activity at 0.1 uM relative to control

Compound: CN1CCN(c2ccc(OC(F)(F)F)c(Nc3ncc4c(n3)-c3c(c(C(N)=O)nn3CCO)CC4)c2)CC1 [ONVANSERTIB]
- bioavailability [1]: 24%
- pIC50 (SK-N-MC): 7.14
- Activity [2]: 93%
- Activity [3]: 113%
- pIC50 (HOP-92): 6.55
- Activity [4]: 93%
- pIC50 [5]: < 5.00
- pIC50 (NCI-H23): 7.25
- pIC50 (SR): 7.33
- Activity [6]: 152%
- inhibition in vivo at 60 mg/kg (HL-60): 98%
- pIC50 (HCT-15): 6.81
- pIC50 (COLO 320): 6.72
- F [7]: 100%
- pIC50 [8]: < 5.00
- Activity (U2OS): Tde
- Activity [9]: 113%
- pIC50 (HCC1954): 7.82
- half-life [10]: 276 min
- pIC50 (OPM-2): 7.42
- Activity [11]: 142%
- pIC50 [12]: < 5.00
- Activity [13]: 114%
- pIC50 (Hs-578T): 6.60
- pIC50 (NCI-H520): 7.14
- Time [14]: 79 days
- Vd [15]: 1.7 L/kg
- pIC50 (NCI-H526): 7.51
- pIC50 [16]: < 5.00
- Activity [17]: 88%
